Sampled rows, rich in hits. Any-hit rate of the full collection: about 29%.
CYP2C19 act: increases human CYP2C19 enzyme activity; P33261; recombinant CYP2C19, luciferin-H EGE luminescence; hits give high values; 0 = fully inhibited enzyme, 1 = untreated enzyme; activation factor at 5 µM; 96,000 tested, under 10 active;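 active = activation factor of at least 2 at 5 µM in the primary screen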;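 note: 0 = wells with 2.5 mM tranylcypromine and 1 = vehicle-only wells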
Target sequence (P33261 whole entry, looked up): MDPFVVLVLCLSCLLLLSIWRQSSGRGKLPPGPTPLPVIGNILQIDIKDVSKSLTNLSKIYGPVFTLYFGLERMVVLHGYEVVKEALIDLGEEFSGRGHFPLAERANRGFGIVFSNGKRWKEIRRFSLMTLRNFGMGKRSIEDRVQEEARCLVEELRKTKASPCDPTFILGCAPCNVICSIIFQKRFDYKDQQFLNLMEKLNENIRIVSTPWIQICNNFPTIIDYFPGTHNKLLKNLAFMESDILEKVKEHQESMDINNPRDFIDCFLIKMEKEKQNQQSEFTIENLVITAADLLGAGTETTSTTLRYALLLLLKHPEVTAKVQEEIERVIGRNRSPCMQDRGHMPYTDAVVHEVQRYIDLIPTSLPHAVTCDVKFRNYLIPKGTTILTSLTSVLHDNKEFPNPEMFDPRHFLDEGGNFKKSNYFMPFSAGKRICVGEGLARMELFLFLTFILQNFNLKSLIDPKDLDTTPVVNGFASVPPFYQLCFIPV
Ecoli tolC: E. coli tolC mutant growth inhibition | E. coli BW25113 tolC mutant growth, OD615 | growth inhibition, % at 10 µM (by protocol) | 65,000 compounds, 2.2% hits | AID 573;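 active = growth inhibition at or above a cutoff equal to the mean over every tested compound plus 3 SD, cut at about 60% in these data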;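 note: growth measured after 20 h incubation at 37 °C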
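Test system: E. coli BW25113 ΔtolC::kan bacteria | Medium: Kanamycin-containing LB broth (50 µg/mL) | Dosing: One dose of 10 µM final | Times: 20 h incubation with compound, 37 °C | Detection: Optical density read at 615 nm | Read-out basis: Percent growth inhibition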
CYP2C9 activ: activators of human CYP2C9. P11712. recombinant CYP2C9, luciferin-H conversion, luminescence; hits give high values; factor 1 = untreated enzyme, 0 = blocked. activation factor at 5 µM. 96,000 compounds, 1.4% hits;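 active = activation factor of 2 or more for CYP2C9 at a 5 µM dose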;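 note: 0 = sulfaphenazole-blocked wells and 1 = vehicle-only wells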
CYP2C19 inhib: inhibitors of human CYP2C19; P33261; CYP2C19 Supersomes, luciferin-H EGE luminescence, 30 min; inhibition, % at 5 µM; 96,000 compounds, 21% hits;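 active = CYP2C19 inhibition above a set limit at 5 µM in the primary screen, cut at about 50% in these data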;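 note: plate controls were negative control wells for no effect and 2.5 mM tranylcypromine positive control for full effect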
E coli WT exp: blocks growth of wild type E. coli BW25113; growth inhibition, % at 100 µM; OD600 absorbance; AID 710; 98,000 compounds, 0.15% hits;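 active = growth inhibition above about 50% at one test dose, limit read from the data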;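 note: growth measured after 20 h incubation at 37 °C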
CYP2C9 inhib: human CYP2C9 inhibition; CYP2C9 Supersomes, luciferin-H conversion, luminescence; inhibition, % at 5 µM; 96,000 compounds, 20% hits;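 active = blocking of liver enzyme CYP2C9 beyond about 50% at 5 µM, limit read from the data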
Active calls of the source: *.

Results for COc1ccc(/C=N/c2oc(-c3ccccc3)cc2C#N)cc1OC ?
CYP2C19 act: 0.5; CYP2C9 activ: 0.6; CYP2C19 inhib: 54*; E coli WT exp: 5; CYP2C9 inhib: 38

Results for O=C(CN(C(=O)c1ccc2c(c1)OCCO2)c1ccccc1)NCC1CCCO1 (stereo not drawn) ?
CYP2C19 act: 0.6; Ecoli tolC: -10; CYP2C9 activ: 0.3; CYP2C19 inhib: 42; E coli WT exp: -10; CYP2C9 inhib: 66*

Results for Cc1ccc(OCC(=O)N2CCCCCC2)c(C)c1 ?
CYP2C19 act: 0.2; Ecoli tolC: -5; CYP2C9 activ: 1.2; CYP2C19 inhib: 80*; E coli WT exp: 0; CYP2C9 inhib: -20

How did Cc1ccc(NC(=O)/C(C#N)=C/c2cc(C)n(-c3ccc(N4CCOCC4)c([N+](=O)[O-])c3)c2C)c(C)c1 do in these assays?
CYP2C19 act: 1; CYP2C9 activ: 0.8; CYP2C19 inhib: -2; E coli WT exp: -21; CYP2C9 inhib: 20

Results for Cn1cc(Cl)c(C(=O)Nc2nc3ccccc3s2)n1 ?
CYP2C19 act: 0.5; CYP2C9 activ: 1.1; CYP2C19 inhib: 54*; E coli WT exp: 2; CYP2C9 inhib: -6

What do the screens show for `Cc1ccccc1-n1c(Cn2c(=O)sc3ccccc32)nnc1SCC(=O)NCC1CCCO1` (stereo not drawn)?
CYP2C19 act: 0.9; Ecoli tolC: 2; CYP2C9 activ: 0.5; CYP2C19 inhib: 15; E coli WT exp: -1; CYP2C9 inhib: 50*

Results for CCOc1c2ccc(C(=O)NCCCCc3ccccc3)cc2nn1CC ?
CYP2C19 act: 0.7; CYP2C9 activ: 0.7; CYP2C19 inhib: 29; E coli WT exp: 4; CYP2C9 inhib: 31

What do the screens show for `Cn1c(=O)[nH]c(=O)c2c1nc(N1CCCCCC1)n2CCCSc1nc2ccccc2o1`?
CYP2C19 act: 0.3; Ecoli tolC: 18; CYP2C9 activ: 0.2; CYP2C19 inhib: 66*; E coli WT exp: -4; CYP2C9 inhib: 83*

What do the screens show for `COc1ccc(C2=CSC3=C(C(=O)c4cccc(S(=O)(=O)N(C)C)c4)CCN23)cc1`?
CYP2C19 act: 0.1; CYP2C9 activ: 0.4; CYP2C19 inhib: 86*; E coli WT exp: 4; CYP2C9 inhib: 64*

Results for COC(=O)CCN1CCC(C(N)=O)CC1 ?
CYP2C19 act: 0.9; Ecoli tolC: -3; CYP2C9 activ: 0.5; CYP2C19 inhib: 10; E coli WT exp: 8; CYP2C9 inhib: 48

Results for CCCc1nnc(SCc2ccc(OC)cc2)n1N ?
CYP2C19 act: 0.5; Ecoli tolC: -22; CYP2C9 activ: 0.9; CYP2C19 inhib: 51*; E coli WT exp: -1; CYP2C9 inhib: 14

How did CCCOc1ccc2[nH]cc(C(=O)O)c(=O)c2c1 do in these assays?
CYP2C19 act: 0.9; Ecoli tolC: -1; CYP2C9 activ: 1; CYP2C19 inhib: 14; E coli WT exp: -7; CYP2C9 inhib: -1

Results for COc1ccc(COC(=O)c2nc3nc(C)cc(C)n3n2)cc1F ?
CYP2C19 act: 0.6; Ecoli tolC: -15; CYP2C9 activ: 1.1; CYP2C19 inhib: 36; E coli WT exp: 0; CYP2C9 inhib: -13

How did O=S(=O)(Nc1cccc2cccnc12)c1ccc(S(=O)(=O)N2CCCC2)cc1 do in these assays?
CYP2C19 act: 0.5; Ecoli tolC: 81*; CYP2C9 activ: 0.7; CYP2C19 inhib: 45; E coli WT exp: -4; CYP2C9 inhib: 30

Results for CC(C)COC(=O)Nc1nnc(SCc2ccccc2F)s1 ?
CYP2C19 act: 0.9; CYP2C9 activ: 0.9; CYP2C19 inhib: 9; E coli WT exp: -8; CYP2C9 inhib: 6

How did CC(=NCc1ccco1)c1c(O)n(C2CCCCC2)c(=O)[nH]c1=O do in these assays?
CYP2C19 act: 0; Ecoli tolC: 11; CYP2C9 activ: 0.4; CYP2C19 inhib: 97*; E coli WT exp: -6; CYP2C9 inhib: 55*

Screening results deposited in PubChem by several laboratories.
